Reference: ChEMBL document CHEMBL3853298, “Total synthesis and in vitro bioevaluation of clavaminols A, C, H & deacetyl clavaminol H as potential chemotherapeutic and antibiofilm agents” (Eur J Med Chem, 2016)
Converted amounts (≈) assume the structure as drawn. The source made the active and inactive calls. The rule behind the calls is not given here.

Tests used:
Staphylococcus aureus [1] = experiment: Antibacterial activity against Staphylococcus aureus MTCC 96 after 24 hrs by well diffusion method; assay type: functional; settings: MTCC 96, 24 h
Procedure, shortened: (§1)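 Bacteria spread (0.1 mL suspension) on Mueller-Hinton agar; 6.0 mm wells loaded with compound over a 250 to 0.48 per-well dose range, methanol as negative control. Incubated 24 h at 37 °C. MIC taken as the lowest concentration still giving an inhibition zone. Duplicates, mean reported.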

Bacillus subtilis [2] = experiment: Antibacterial activity against Bacillus subtilis MTCC 121 after 24 hrs by well diffusion method; assay type: functional; settings: MTCC 121, 24 h; procedure, shortened: as §1
Micrococcus luteus [3] = experiment: Antibacterial activity against Micrococcus luteus MTCC 2470 after 24 hrs by well diffusion method; assay type: functional; settings: MTCC 2470, 24 h; procedure, shortened: as §1
Staphylococcus aureus [4] = experiment: Antibacterial activity against Staphylococcus aureus MLS16 MTCC 2940 after 24 hrs by well diffusion method; assay type: functional; settings: MLS16 MTCC 2940, 24 h; procedure, shortened: as §1
Raoultella planticola [5] = experiment: Antibacterial activity against Klebsiella planticola MTCC 530 after 24 hrs by well diffusion method; assay type: functional; settings: MTCC 530, 24 h; procedure, shortened: as §1
Escherichia coli [6] = experiment: Antibacterial activity against Escherichia coli MTCC 739 after 24 hrs by well diffusion method; assay type: functional; settings: MTCC 739, 24 h; procedure, shortened: as §1
Pseudomonas aeruginosa [7] = experiment: Antibacterial activity against Pseudomonas aeruginosa MTCC 2453 after 24 hrs by well diffusion method; assay type: functional; settings: MTCC 2453, 24 h; procedure, shortened: as §1
Staphylococcus aureus [8] = experiment: Bactericidal activity against Staphylococcus aureus MTCC 96 after 24 hrs; assay type: functional; settings: MTCC 96, 24 h
Procedure, shortened: (§2)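 Broth macrodilution in Mueller Hinton broth, compound serially diluted from 150 down to 0. Overnight bacterial culture added to a final 1.5 × 10^8 CFU/mL (0.5 McFarland), 24 h at 37 °C. Suspension then subcultured onto Mueller Hinton agar for 24 h at 37 °C. MBC is the lowest concentration killing the strain. Duplicates.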

Bacillus subtilis [9] = experiment: Bactericidal activity against Bacillus subtilis MTCC 121 after 24 hrs; assay type: functional; settings: MTCC 121, 24 h; procedure, shortened: as §2
Staphylococcus aureus [10] = experiment: Bactericidal activity against Staphylococcus aureus MLS16 MTCC 2940 after 24 hrs; assay type: functional; settings: MLS16 MTCC 2940, 24 h; procedure, shortened: as §2
Micrococcus luteus [11] = experiment: Bactericidal activity against Micrococcus luteus MTCC 2470 after 24 hrs; assay type: functional; settings: MTCC 2470, 24 h; procedure, shortened: as §2
Raoultella planticola [12] = experiment: Bactericidal activity against Klebsiella planticola MTCC 530 after 24 hrs; assay type: functional; settings: MTCC 530, 24 h; procedure, shortened: as §2
Escherichia coli [13] = experiment: Bactericidal activity against Escherichia coli MTCC 739 after 24 hrs; assay type: functional; settings: MTCC 739, 24 h; procedure, shortened: as §2
Pseudomonas aeruginosa [14] = experiment: Bactericidal activity against Pseudomonas aeruginosa MTCC 2453 after 24 hrs; assay type: functional; settings: MTCC 2453, 24 h; procedure, shortened: as §2
Staphylococcus aureus [15] = experiment: Antibiofilm activity against Staphylococcus aureus MTCC 96 incubated for 24 hrs under static condition by crystal violet staining-based assay; assay type: functional
Procedure, shortened: (§3)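 Strains grown overnight in tryptone soy broth with 0.5% glucose. Compound (250 to 0) mixed with inoculum at 5 × 10^5 CFU/mL in polystyrene microtiter plates. Non-adherent cells washed off with PBS; wells stained with 0.1% crystal violet, dye solubilised in 95% ethanol, absorbance read at 540 nm. IC50 for 50% biofilm inhibition taken from dose-response curves. Triplicates, mean ± S.D.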

Bacillus subtilis [16] = experiment: Antibiofilm activity against Bacillus subtilis MTCC 121 incubated for 24 hrs under static condition by crystal violet staining-based assay; assay type: functional; procedure, shortened: as §3
Staphylococcus aureus [17] = experiment: Antibiofilm activity against Staphylococcus aureus MLS16 MTCC 2940 incubated for 24 hrs under static condition by crystal violet staining-based assay; assay type: functional; procedure, shortened: as §3
Micrococcus luteus [18] = experiment: Antibiofilm activity against Micrococcus luteus MTCC 2470 incubated for 24 hrs under static condition by crystal violet staining-based assay; assay type: functional; procedure, shortened: as §3
Raoultella planticola [19] = experiment: Antibiofilm activity against Klebsiella planticola MTCC 530 incubated for 24 hrs under static condition by crystal violet staining-based assay; assay type: functional; procedure, shortened: as §3
Escherichia coli [20] = experiment: Antibiofilm activity against Escherichia coli MTCC 739 incubated for 24 hrs under static condition by crystal violet staining-based assay; assay type: functional; procedure, shortened: as §3
Pseudomonas aeruginosa [21] = experiment: Antibiofilm activity against Pseudomonas aeruginosa MTCC 2453 incubated for 24 hrs under static condition by crystal violet staining-based assay; assay type: functional; procedure, shortened: as §3
Micrococcus luteus [22] = experiment: Induction of intracellular ROS accumulation in Micrococcus luteus MTCC 2470 sessile biofilm cells at 0.5 to 4 ug/ml after 24 hrs by DCFH-DA staining-based assay; assay type: functional, cell-based
Procedure, shortened: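 Intracellular ROS was measured in M. luteus MTCC 2470 biofilms grown in 24-well plates. Mature biofilms were treated and incubated 24 h at 30 °C together with […] DCFH-DA. Well contents were centrifuged at 5000 × g for 10 min. Fluorescence (ex 485/em 535 nm) was read separately for supernatant and for sessile cells resuspended in PBS. Triplicate, mean ± S.D.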

Q: What does the source list for O=C(O)c1cn(C2CC2)c2cc(N3CCNCC3)c(F)cc2c1=O [CIPROFLOXACIN]?
A: MIC (Staphylococcus aureus [1]): 0.9 mg/L (≈ 2.72 µM); MIC (Bacillus subtilis [2]): 0.9 mg/L (≈ 2.72 µM); MIC (Micrococcus luteus [3]): 0.9 mg/L (≈ 2.72 µM); MIC (Staphylococcus aureus [4]): 0.9 mg/L (≈ 2.72 µM); MIC (Raoultella planticola [5]): 0.9 mg/L (≈ 2.72 µM); MIC (Escherichia coli [6]): 0.9 mg/L (≈ 2.72 µM); MIC (Pseudomonas aeruginosa [7]): 0.9 mg/L (≈ 2.72 µM); MBC (Staphylococcus aureus [8]): 0.9 mg/L (≈ 2.72 µM); MBC (Bacillus subtilis [9]): 1.9 mg/L (≈ 5.73 µM); MBC (Staphylococcus aureus [10]): 0.9 mg/L (≈ 2.72 µM); MBC (Micrococcus luteus [11]): 1.9 mg/L (≈ 5.73 µM); MBC (Raoultella planticola [12]): 0.9 mg/L (≈ 2.72 µM); MBC (Escherichia coli [13]): 0.9 mg/L (≈ 2.72 µM); MBC (Pseudomonas aeruginosa [14]): 1.9 mg/L (≈ 5.73 µM); IC50 (Staphylococcus aureus [15]): 0.6 mg/L (≈ 1.81 µM); IC50 (Bacillus subtilis [16]): 0.7 mg/L (≈ 2.11 µM); IC50 (Staphylococcus aureus [17]): 0.4 mg/L (≈ 1.21 µM); IC50 (Micrococcus luteus [18]): 0.5 mg/L (≈ 1.51 µM); IC50 (Raoultella planticola [19]): 0.6 mg/L (≈ 1.81 µM); INH (Escherichia coli [20]): 0.8 µg/mL; INH (Pseudomonas aeruginosa [21]): 0.7 µg/mL; Activity (Micrococcus luteus [22]): Active
